Source: ChEMBL document CHEMBL1155442, “Click chemistry approach to new N-substituted aminocyclitols as potential pharmacological chaperones for Gaucher disease” (J Med Chem, 2010)
The source made the active and inactive calls. No cut-off for these calls is given here.

What was measured:
[1] = target: T1, Lysosomal acid glucosylceramidase (Homo sapiens, UniProt P04062); test: Competitive inhibition of beta-glucocerebrosidase at pH 5.2 by Lineweaver-Burke plot analysis
T1 sequence (P04062 whole entry): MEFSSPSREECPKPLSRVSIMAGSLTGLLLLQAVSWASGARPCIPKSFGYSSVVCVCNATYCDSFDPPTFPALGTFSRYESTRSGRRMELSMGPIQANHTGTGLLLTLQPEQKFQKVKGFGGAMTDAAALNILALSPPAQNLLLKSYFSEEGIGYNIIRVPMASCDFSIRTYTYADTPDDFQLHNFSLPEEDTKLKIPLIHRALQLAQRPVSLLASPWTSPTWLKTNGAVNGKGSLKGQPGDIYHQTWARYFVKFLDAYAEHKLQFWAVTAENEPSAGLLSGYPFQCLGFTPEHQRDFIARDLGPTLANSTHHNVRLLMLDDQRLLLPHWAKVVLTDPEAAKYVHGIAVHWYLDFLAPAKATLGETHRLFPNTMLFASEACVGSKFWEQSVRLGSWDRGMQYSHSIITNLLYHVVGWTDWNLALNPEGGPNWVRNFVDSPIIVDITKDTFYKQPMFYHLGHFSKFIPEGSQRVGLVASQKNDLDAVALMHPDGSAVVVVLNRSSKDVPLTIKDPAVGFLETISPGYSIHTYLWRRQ

[2] = Cytotoxicity against human fibroblast at 300 uM after 24 hrs by MTT assay; format: cell-based
[3] = target: T2, Lysosomal acid glucosylceramidase (Homo sapiens) (UniProt P04062); test: Inhibition of beta-glucocerebrosidase in human fibroblast at 50 uM after 24 hrs by fluorescence assay
T2 sequence (whole entry): T1 sequence (P04062 whole entry)
Outline: (§1)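 Wild-type human fibroblasts exposed to compound for 24 h (10, 20 or 50 μM, as listed) with 5 mM substrate. Cellular GCase activity then measured.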

[4] = tested on: Prunus dulcis; test: Inhibition of sweet almond beta-glucosidase at 0.1 mM
[5] = tested on: Saccharomyces cerevisiae; test: Inhibition of yeast alpha-glucosidase at 0.1 mM
[6] = tested on: Oryza sativa; test: Inhibition of rice alpha-glucosidase at 0.1 mM
[7] = tested on: Oryza sativa; test: Inhibition of rice alpha-galactosidase at 0.1 mM
[8] = target: T3, Beta-galactosidase (Bos taurus) (UniProt Q58D55); test: Inhibition of bovine liver beta-galactosidase at 0.1 mM
T3 sequence (whole entry): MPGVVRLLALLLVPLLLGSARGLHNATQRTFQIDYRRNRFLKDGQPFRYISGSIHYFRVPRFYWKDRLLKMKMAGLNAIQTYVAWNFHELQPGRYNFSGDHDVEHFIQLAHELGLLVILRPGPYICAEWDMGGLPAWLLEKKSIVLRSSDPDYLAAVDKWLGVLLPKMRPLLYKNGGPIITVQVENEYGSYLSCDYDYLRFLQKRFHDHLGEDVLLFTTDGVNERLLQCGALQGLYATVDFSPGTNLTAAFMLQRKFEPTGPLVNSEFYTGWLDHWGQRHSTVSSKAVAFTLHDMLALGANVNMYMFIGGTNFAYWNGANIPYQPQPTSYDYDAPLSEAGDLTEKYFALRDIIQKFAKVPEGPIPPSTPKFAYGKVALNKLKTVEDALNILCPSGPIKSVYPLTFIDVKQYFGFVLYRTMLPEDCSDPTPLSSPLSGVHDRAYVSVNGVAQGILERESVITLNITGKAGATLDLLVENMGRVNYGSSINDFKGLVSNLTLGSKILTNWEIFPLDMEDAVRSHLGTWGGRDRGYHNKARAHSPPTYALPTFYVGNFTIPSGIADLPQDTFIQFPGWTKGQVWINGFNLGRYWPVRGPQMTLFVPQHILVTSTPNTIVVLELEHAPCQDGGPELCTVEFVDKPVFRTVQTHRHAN

[9] = Dissociation constant, pKa of the compound; format: physicochemical
[10] = target: T1, Lysosomal acid glucosylceramidase; test: Inhibition of recombinant beta-glucocerebrosidase after 10 mins by fluorimetry
Outline: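 Imiglucerase (0.1 mg/mL stock) in McIlvaine buffer, pH 5.2 or 7.4, with 0.2% sodium taurocholate and 0.1% Triton X-100. Preincubated 30 min at 37 °C with or without inhibitor. Then 4 mM 4-methylumbelliferyl-β-D-glucopyranoside added for 10 min at 37 °C. Stopped with glycine/NaOH pH 10.6; 4-MU read at ex 355/em 460 nm. IC50 from % activity vs log[I], at least five concentrations.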

[11] = target: T1, Lysosomal acid glucosylceramidase; test: Inhibition of recombinant beta-glucocerebrosidase at pH 7.4 after 10 mins by fluorimetry
[12] = target: T1, Lysosomal acid glucosylceramidase; test: Inhibition of recombinant beta-glucocerebrosidase at pH 5.2 after 10 mins by fluorimetry
[13] = target: T2, Lysosomal acid glucosylceramidase (Homo sapiens); test: Binding affinity to recombinant beta-glucocerebrosidase assessed as enzymatic activity at 50 uM after 20 mins by thermal stabilization assay relative to control
[14] = target: T2, Lysosomal acid glucosylceramidase (Homo sapiens); test: Binding affinity to recombinant beta-glucocerebrosidase assessed as enzymatic activity at 50 uM after 40 mins by thermal stabilization assay relative to control
[15] = target: T2, Lysosomal acid glucosylceramidase (Homo sapiens); test: Binding affinity to recombinant beta-glucocerebrosidase assessed as enzymatic activity at 50 uM after 60 mins by thermal stabilization assay relative to control
[16] = target: T2, Lysosomal acid glucosylceramidase (Homo sapiens); test: Binding affinity to recombinant beta-glucocerebrosidase assessed as enzymatic activity at 100 uM after 20 mins by thermal stabilization assay relative to control
[17] = target: T2, Lysosomal acid glucosylceramidase (Homo sapiens); test: Binding affinity to recombinant beta-glucocerebrosidase assessed as enzymatic activity at 100 uM after 40 mins by thermal stabilization assay relative to control
[18] = target: T2, Lysosomal acid glucosylceramidase (Homo sapiens); test: Binding affinity to recombinant beta-glucocerebrosidase assessed as enzymatic activity at 100 uM after 60 mins by thermal stabilization assay relative to control
[19] = target: T2, Lysosomal acid glucosylceramidase (Homo sapiens); test: Binding affinity to recombinant beta-glucocerebrosidase assessed as enzymatic activity at 150 uM after 20 mins by thermal stabilization assay relative to control
[20] = target: T2, Lysosomal acid glucosylceramidase (Homo sapiens); test: Binding affinity to recombinant beta-glucocerebrosidase assessed as enzymatic activity at 150 uM after 40 mins by thermal stabilization assay relative to control
[21] = target: T2, Lysosomal acid glucosylceramidase (Homo sapiens); test: Binding affinity to recombinant beta-glucocerebrosidase assessed as enzymatic activity at 150 uM after 60 mins by thermal stabilization assay relative to control
[22] = Cytotoxicity against human fibroblast after 24 hrs by MTT assay; format: cell-based; details: human fibroblasts
[23] = Selectivity index, ratio of CC50 for human fibroblast to Ki for beta-glucocerebrosidase
[24] = target: T2, Lysosomal acid glucosylceramidase (Homo sapiens); test: Inhibition of beta-glucocerebrosidase in human fibroblast at 20 uM after 24 hrs by fluorescence assay; outline: as §1
[25] = target: T2, Lysosomal acid glucosylceramidase (Homo sapiens); test: Inhibition of beta-glucocerebrosidase in human fibroblast at 10 uM after 24 hrs by fluorescence assay; outline: as §1

Row | Structure (SMILES) | Ki [1] [µM] | inhibition [3] | inhibition [4] | inhibition [5] | inhibition [6] | inhibition [7] | inhibition [8] | pKa [9] | IC50 [10] [µM] | IC50 [11] [µM] | IC50 [12] [µM] | fold change (FC) [13] | fold change (FC) [14] | fold change (FC) [15] | fold change (FC) [16] | fold change (FC) [17] | fold change (FC) [18] | fold change (FC) [19] | fold change (FC) [20] | Activity [2] | other results
1 | O[C@@H]1[C@@H](O)[C@H](O)[C@@H](NCc2cn(CCc3ccccc3)nn2)[C@H](O)[C@H]1O | 19.1 | < 5% | inactive | inactive | inactive | inactive | inactive | 7.8 | 10.7 | 25 | 10.8 | – | – | – | – | – | – | – | – | Non-toxic | –
2 | CCCCN1C[C@H](O)[C@@H](O)[C@H](O)[C@H]1CO | – | – | – | – | – | – | – | – | – | – | – | – | – | – | – | – | – | – | – | Non-toxic | –
3 | CCCCCCCCCCCCCCn1cc(CN[C@H]2[C@H](O)[C@@H](O)[C@H](O)[C@@H](O)[C@@H]2O)nn1 | 0.08 | Toxic | inactive | inactive | inactive | inactive | inactive | 7.7 | 0.0891 | 0.1 | 0.09 | 2.82 | 7.86 | 13.8 | 2.88 | 7.48 | 13.2 | 2.67 | 5.91 | – | fold change (FC) [21]: 9.4; CC50 at 24 h [22]: 19 µM; Selectivity Index [23]: 237; inhibition [24]: Toxic; inhibition [25]: 93%
4 | CCCCCCCCCCN[C@H]1[C@H](O)[C@@H](O)[C@H](O)[C@@H](O)[C@@H]1O | 0.3 | – | – | – | – | – | – | – | – | – | 1.8 | 1.29 | 2.33 | 2.24 | 1.84 | 4.49 | 4.89 | 1.99 | 5.85 | Non-toxic | fold change (FC) [21]: 11.3
5 | CCCCn1cc(CN[C@H]2[C@H](O)[C@@H](O)[C@H](O)[C@@H](O)[C@@H]2O)nn1 | – | < 5% | inactive | inactive | inactive | inactive | inactive | 7.2 | 178 | – | 178 | – | – | – | – | – | – | – | – | Non-toxic | –
6 | CCCCCCCCCn1cc(CN[C@H]2[C@H](O)[C@@H](O)[C@H](O)[C@@H](O)[C@@H]2O)nn1 | 0.33 | 50% | inactive | inactive | inactive | inactive | inactive | 7.1 | 0.224 | 0.2 | 0.2 | 2.06 | 5.69 | 9.95 | 2.28 | 6.71 | 13 | 2.34 | 7.23 | Non-toxic | fold change (FC) [21]: 15.5; Selectivity Index [23]: >=900
7 | CCCCCCCCCN1C[C@H](O)[C@@H](O)[C@H](O)[C@H]1CO | – | – | – | – | – | – | – | – | – | – | – | – | – | – | – | – | – | – | – | Non-toxic | –

Further compounds by falling IC50 [10], results first:

Row | Ki [1] [µM] | inhibition [3] | inhibition [4] | inhibition [5] | inhibition [6] | inhibition [7] | inhibition [8] | pKa [9] | IC50 [10] [µM] | IC50 [11] [µM] | IC50 [12] [µM] | fold change (FC) [13] | fold change (FC) [14] | fold change (FC) [15] | fold change (FC) [16] | fold change (FC) [17] | fold change (FC) [18] | fold change (FC) [19] | fold change (FC) [20] | Structure (SMILES) | Activity [2] | other results
8 | – | < 5% | inactive | inactive | inactive | inactive | inactive | 9.1 | 166 | 55.9 | 167 | – | – | – | – | – | – | – | – | CCCCCCCCn1cc(CCN[C@H]2[C@H](O)[C@@H](O)[C@H](O)[C@@H](O)[C@@H]2O)nn1 | Non-toxic | –
9 | – | < 5% | inactive | inactive | inactive | inactive | inactive | 9.1 | 44.7 | 11 | 44.7 | 2.22 | 4.54 | 4.62 | 2.32 | 5.75 | 7.6 | 2.37 | 6.1 | CCCCCCCCCn1cc(CCN[C@H]2[C@H](O)[C@@H](O)[C@H](O)[C@@H](O)[C@@H]2O)nn1 | Non-toxic | fold change (FC) [21]: 9.44
10 | 19.9 | 40% | inactive | inactive | inactive | inactive | inactive | 9.4 | 35.5 | 18.2 | 35.4 | – | – | – | – | – | – | – | – | CCCCCCCCn1cc(CCCN[C@H]2[C@H](O)[C@@H](O)[C@H](O)[C@@H](O)[C@@H]2O)nn1 | – | CC50 at 24 h [22]: 97 µM
11 | 2.4 | < 5% | inactive | inactive | inactive | inactive | inactive | 7.1 | 7.41 | 6.2 | 7.4 | – | – | – | – | – | – | – | – | CCCOCCCCCCn1cc(CN[C@H]2[C@H](O)[C@@H](O)[C@H](O)[C@@H](O)[C@@H]2O)nn1 | Non-toxic | –
12 | 7.6 | 20% | inactive | inactive | inactive | inactive | inactive | 9.9 | 3.47 | 1.2 | 3.5 | – | – | – | – | – | – | – | – | CCCCCCCCCCn1cc(CCCN[C@H]2[C@H](O)[C@@H](O)[C@H](O)[C@@H](O)[C@@H]2O)nn1 | – | CC50 at 24 h [22]: 170 µM
13 | 1.8 | 20% | inactive | inactive | inactive | inactive | inactive | 7.7 | 1.05 | 1.1 | 1 | – | – | – | – | – | – | – | – | CCCCCCCCn1cc(CN[C@H]2[C@H](O)[C@@H](O)[C@H](O)[C@@H](O)[C@@H]2O)nn1 | Non-toxic | –
